In ChEMBL document CHEMBL3244384, “3,4-Methylenedioxyphenyl-, isopropylidenedioxyphenyl-, and benzyl-substituted chiral 2-aminosuccinimides and 3-aminopyrrolidines. Stereoselective investigations of potential anti-parkinsonian, antipsychotic, and anticonvulsant activities” (J Med Chem, 1977):
Activity calls are given as the source filed them.

How the values were obtained:
Mus musculus [1] = assay: Toxicity in albino CD-1 mouse assessed as increased excitability to touch at >/= 6.1 mmol/kg, ip; type: organism-based; conditions: in vivo
Mus musculus [2] = assay: Neurotoxicity in ip dosed albino CD-1 mouse assessed as time to peak central activity by rotarod test; type: toxicity, organism-based; conditions: in vivo
How it was run: (§1)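 Male CD-1 mice (20-25 g), groups of 6-12, given ip doses in aqueous solution (1.0 mL/100 g). Neurotoxicity = failure to stay 1 min on a rod turning at 6 rpm. Time of peak central activity found. TD50 and 95% limits by Litchfield-Wilcoxon from at least three points in the 10-90% range.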

Mus musculus [3] = assay: Anticonvulsant activity in ip dosed albino CD-1 mouse assessed as protection from maximal electroshock-induced seizures measured at time of peak effect; type: functional; conditions: CD-1, ip
How it was run: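 Male CD-1 mice (20-25 g) dosed ip in aqueous solution (1.0 mL/100 g). At time of peak rotarod activity, MES given by corneal electrodes (50-mA ac, 0.2 s). End point: abolition of hindlimb-extensor component.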

Mus musculus [4] = assay: Anticonvulsant activity in ip dosed albino CD-1 mouse assessed as threshold ratio for pentylenetetrazole-induced clonic seizures at 0.5 time TD50 measured at time of peak effect relative to saline-treated control; type: functional
How it was run: (§2)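 Male CD-1 mice (20-25 g) given saline or 0.5 TD50 test compound ip. At time of peak activity, pentylenetetrazole (0.5%) infused iv at 0.51 mL/min until minimal (clonic) or maximal (tonic-clonic) seizure. Threshold ratio = mean mg/kg pentylenetetrazole in treated mice ÷ mg/kg in saline mice, with 95% confidence intervals.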

[5] = Protective index, ratio of TD50 for neurotoxicity to ED50 for anticonvulsant activity in ip dosed albino CD-1 mouse; type: toxicity, organism-based; conditions: in vivo, read-out: Ratio TD50/ED50
How it was run: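 Groups of 6-12 male CD-1 mice dosed ip across a range giving at least three points at 10-90% MES protection or rotarod neurotoxicity. ED50 and TD50 by Litchfield-Wilcoxon; PI = TD50/ED50, not calculated when protection is below 50%.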

[6] = Neurotoxicity in ip dosed albino CD-1 mouse by rotarod test; type: toxicity, organism-based; conditions: in vivo; how it was run: as §1
Mus musculus [7] = assay: Anticonvulsant activity in ip dosed albino CD-1 mouse assessed as threshold ratio for pentylenetetrazole-induced tonic-clonic seizures at 0.5 time TD50 measured at time of peak effect relative to saline-treated control; type: functional; how it was run: as §2
Mus musculus [8] = assay: Toxicity in albino CD-1 mouse assessed as occasional clonic seizure-like movements at >/= 6.1 mmol/kg, ip; type: organism-based; conditions: in vivo
Mus musculus [9] = assay: Toxicity in albino CD-1 mouse assessed as loss of righting reflex at >/= 6.1 mmol/kg, ip; type: organism-based; conditions: in vivo
Mus musculus [10] = assay: Toxicity in albino CD-1 mouse assessed as twitching at >/= 6.1 mmol/kg, ip; type: organism-based; conditions: in vivo
Mus musculus [11] = assay: Anti-parkinsonian activity in ip dosed albino CD-1 mouse assessed as inhibition of oxotremorine-induced diarrhea at 0.25 to 1 time TD50 administered 30 mins prior challenge; type: functional, organism-based
How it was run: (§3)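 Male CD-1 mice (20-25 g), groups of five, given test compound ip (aqueous, 1.0 mL/100 g) or saline 30 min before oxotremorine 1 mg/kg ip. Tremor intensity scored 0 absent, 1 mild, 2 moderate, 3 severe, summed over five animals; diarrhea and salivation also observed.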

Mus musculus [12] = assay: Anti-parkinsonian activity in ip dosed albino CD-1 mouse assessed as inhibition of oxotremorine-induced tremor at 0.25 to 1 time TD50 administered 30 mins prior challenge; type: functional, organism-based; how it was run: as §3
Mus musculus [13] = assay: Anti-parkinsonian activity in ip dosed albino CD-1 mouse assessed as inhibition of oxotremorine-induced salivation at 0.25 to 1 time TD50 administered 30 mins prior challenge; type: functional, organism-based; how it was run: as §3
[14] = Antagonist activity at acetylcholine receptor (unknown origin); design: species or system Homo sapiens
Mus musculus [15] = assay: Toxicity in albino CD-1 mouse assessed as behavioral effect at 2.81 mmol/kg, ip; type: organism-based; conditions: in vivo
Mus musculus [16] = assay: Toxicity in albino CD-1 mouse assessed as loss of righting reflex at >/= 2.68 mmol/kg, ip; type: organism-based; conditions: in vivo
Mus musculus [17] = assay: Toxicity in albino CD-1 mouse assessed as sedation at >/= 2.68 mmol/kg, ip; type: organism-based; conditions: in vivo
Mus musculus [18] = assay: Toxicity in albino CD-1 mouse assessed as clonic-like seizure activity at >/= 2.68 mmol/kg, ip; type: organism-based; conditions: in vivo
Mus musculus [19] = assay: Toxicity in albino CD-1 mouse assessed as mortality at >/= 2.68 mmol/kg, ip; type: organism-based; conditions: in vivo
Mus musculus [20] = assay: Anti-parkinsonian activity in ip dosed albino CD-1 mouse assessed as inhibition of oxotremorine-induced tremor administered 30 mins prior challenge; type: functional, organism-based; how it was run: as §3

With `CC(=O)N[C@@H]1CC(=O)N(Cc2ccccc2)C1=O` the Activity (Mus musculus [1]) was “Toxic”, the Time (Mus musculus [2]) was 30 min and the ED50 (Mus musculus [3]) was 1460 µmol/kg. The Ratio (Mus musculus [4]) was 1.36, the selectivity ratio [5] was 3.25 and the TD50 [6] was 4760 µmol/kg. For the same molecule, the Ratio (Mus musculus [7]) was 0.85, the Activity (Mus musculus [8]) was “Toxic” and the Activity (Mus musculus [9]) was “Toxic”. For the same molecule, the Activity (Mus musculus [10]) was “Toxic”.

For `Cl.N[C@@H]1CC(=O)N(c2ccc3c(c2)OCO3)C1=O`, the Activity (Mus musculus [11]) was “Active”, the Activity (Mus musculus [12]) was “inactive” and the Time (Mus musculus [2]) was 45 min. The ED50 (Mus musculus [3]) was 3330 µmol/kg, the Ratio (Mus musculus [4]) was 1.03 and the Activity (Mus musculus [13]) was “Active”. The TD50 [6] was 3330 µmol/kg and the Ratio (Mus musculus [7]) was 0.75.

`CCN[C@@H]1CCN(c2ccccc2)C1` showed a pA2 [14] of 3.5.

With `CCC1(C)CC(=O)NC1=O` (stereo not given) [ETHOSUXIMIDE] the Time (Mus musculus [2]) was 5 min, the ED50 (Mus musculus [3]) was 2320 µmol/kg and the Ratio (Mus musculus [4]) was 1.34. The TD50 [6] was 2320 µmol/kg and the Ratio (Mus musculus [7]) was 1.71.

In the case of `Cl.N[C@H]1CC(=O)N(c2ccc3c(c2)OCO3)C1=O`, the Activity (Mus musculus [11]) is reported as “Active”, the Activity (Mus musculus [12]) is reported as “inactive” and the Time (Mus musculus [2]) is reported as 45 min. The ED50 (Mus musculus [3]) was 5040 µmol/kg, the Ratio (Mus musculus [4]) was 1.08 and the Activity (Mus musculus [13]) was “Active”. The TD50 [6] was 5040 µmol/kg and the Ratio (Mus musculus [7]) was 0.92.

For `Cl.N[C@@H]1CC(=O)N(Cc2ccc3c(c2)OCO3)C1=O`, the Activity (Mus musculus [15]) was “Non-toxic”, the Time (Mus musculus [2]) was 15 min and the ED50 (Mus musculus [3]) was 720 µmol/kg. The Ratio (Mus musculus [4]) was 1.61, the selectivity ratio [5] was 2.54 and the TD50 [6] was 1830 µmol/kg. It also gave a Ratio (Mus musculus [7]) of 1.18.

With `CC1(C)Oc2ccc(N3C(=O)C[C@H](N)C3=O)cc2O1.Cl` the Activity (Mus musculus [16]) was “Toxic”, the Activity (Mus musculus [11]) was “inactive” and the Activity (Mus musculus [12]) was “Active”. For the same molecule, the Time (Mus musculus [2]) was 30 min, the Activity (Mus musculus [17]) was “Toxic” and the ED50 (Mus musculus [3]) was 840 µmol/kg. The Ratio (Mus musculus [4]) was 1.36, the Activity (Mus musculus [13]) was “inactive” and the selectivity ratio [5] was 1.45. The TD50 [6] was 1220 µmol/kg, the Ratio (Mus musculus [7]) was 1.34 and the Activity (Mus musculus [18]) was “Toxic”. The Activity (Mus musculus [19]) was “Toxic”.

With `Cl.N[C@H]1CC(=O)N(Cc2ccc3c(c2)OCO3)C1=O` the Activity (Mus musculus [15]) was “Non-toxic”, the Time (Mus musculus [2]) was 15 min and the ED50 (Mus musculus [3]) was 700 µmol/kg. For the same molecule, the Ratio (Mus musculus [4]) was 1.54, the selectivity ratio [5] was 2.85 and the TD50 [6] was 2000 µmol/kg. The Ratio (Mus musculus [7]) was 1.09.

Molecule `O=C1N=C([O-])NC1(c1ccccc1)c1ccccc1.[Na+]` [PHENYTOIN SODIUM] has a Time (Mus musculus [2]) of 45 min, an ED50 (Mus musculus [3]) of 22 µmol/kg and a Ratio (Mus musculus [4]) of 1.07. It also gave a selectivity ratio [5] of 10, a TD50 [6] of 220 µmol/kg and a Ratio (Mus musculus [7]) of 2.08.

For `CC1(C)Oc2ccc(N3C(=O)C[C@@H](N)C3=O)cc2O1.Cl`, the Activity (Mus musculus [16]) was “Toxic”, the Activity (Mus musculus [11]) was “inactive” and the Activity (Mus musculus [12]) was “Active”. The Activity (Mus musculus [20]) was “Dose-dependent effect”, the Time (Mus musculus [2]) was 15 min and the Activity (Mus musculus [17]) was “Toxic”. For the same molecule, the ED50 (Mus musculus [3]) was 570 µmol/kg, the Ratio (Mus musculus [4]) was 1.28 and the Activity (Mus musculus [13]) was “inactive”. For the same molecule, the selectivity ratio [5] was 1.68, the TD50 [6] was 960 µmol/kg and the Ratio (Mus musculus [7]) was 1.66. For the same molecule, the Activity (Mus musculus [18]) was “Toxic” and the Activity (Mus musculus [19]) was “Toxic”.

In the case of `CC(=O)N[C@H]1CC(=O)N(Cc2ccccc2)C1=O`, the Activity (Mus musculus [1]) is reported as “Toxic”, the Time (Mus musculus [2]) is reported as 30 min and the ED50 (Mus musculus [3]) is reported as 1200 µmol/kg. It also gave a Ratio (Mus musculus [4]) of 1.06, a selectivity ratio [5] of 4.41 and a TD50 [6] of 5280 µmol/kg. The Ratio (Mus musculus [7]) was 1.11, the Activity (Mus musculus [8]) was “Toxic” and the Activity (Mus musculus [9]) was “Toxic”. The Activity (Mus musculus [10]) was “Toxic”.

`CN1C(=O)OC(C)(C)C1=O` [TRIMETHADIONE] showed a Time (Mus musculus [2]) of 5 min, an ED50 (Mus musculus [3]) of 3720 µmol/kg and a Ratio (Mus musculus [4]) of 2.05. It also gave a selectivity ratio [5] of 1.07, a TD50 [6] of 3980 µmol/kg and a Ratio (Mus musculus [7]) of 2.25.
